Data on 29 compounds can be found in ChEMBL document CHEMBL4368943 (J Med Chem, 2019).

Assay type in all cases: cell-based
The target of experiment [1] is T1, von Hippel-Lindau disease tumor suppressor/Estrogen receptor/Cullin-2 (Homo sapiens, UniProt P03372+P40337+Q13617). The experiment can be described thus: Protac activity against VHL/cullin2/ERalpha in human MCF7 cells assessed as ERalpha degradation by measuring ER protein/GADPH ratio at 1 nM after 4 hrs by Western blot analysis relative to control. In short, it runs like this:
(§1)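 MCF-7 cells (DMEM, 10% FBS, passages 3−8) exposed 4 h. Lysed in RIPA with protease inhibitors; equal protein on 10% SDS-PAGE, PVDF, anti-ERα blot. Membranes stripped and reprobed for GAPDH. ERα/GAPDH ratio normalized to DMSO = 100; DC50 from densitometry of the dose series.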

Experiment [2] deals with T1, von Hippel-Lindau disease tumor suppressor/Estrogen receptor/Cullin-2. Briefly: Protac activity against VHL/cullin2/ERalpha in human MCF7 cells assessed as ERalpha degradation by measuring ER protein/GADPH ratio at 10 nM after 4 hrs by Western blot analysis relative to control. In short, it runs like this: as §1
Experiment [3] has the same target. Briefly: Protac activity against VHL/cullin2/ERalpha in human MCF7 cells assessed as ERalpha degradation by measuring ER protein/GADPH ratio at 100 nM after 4 hrs by Western blot analysis relative to control. In short, it runs like this:
as §1

Structures are written as SMILES.

T1 sequence (P03372 whole entry, looked up): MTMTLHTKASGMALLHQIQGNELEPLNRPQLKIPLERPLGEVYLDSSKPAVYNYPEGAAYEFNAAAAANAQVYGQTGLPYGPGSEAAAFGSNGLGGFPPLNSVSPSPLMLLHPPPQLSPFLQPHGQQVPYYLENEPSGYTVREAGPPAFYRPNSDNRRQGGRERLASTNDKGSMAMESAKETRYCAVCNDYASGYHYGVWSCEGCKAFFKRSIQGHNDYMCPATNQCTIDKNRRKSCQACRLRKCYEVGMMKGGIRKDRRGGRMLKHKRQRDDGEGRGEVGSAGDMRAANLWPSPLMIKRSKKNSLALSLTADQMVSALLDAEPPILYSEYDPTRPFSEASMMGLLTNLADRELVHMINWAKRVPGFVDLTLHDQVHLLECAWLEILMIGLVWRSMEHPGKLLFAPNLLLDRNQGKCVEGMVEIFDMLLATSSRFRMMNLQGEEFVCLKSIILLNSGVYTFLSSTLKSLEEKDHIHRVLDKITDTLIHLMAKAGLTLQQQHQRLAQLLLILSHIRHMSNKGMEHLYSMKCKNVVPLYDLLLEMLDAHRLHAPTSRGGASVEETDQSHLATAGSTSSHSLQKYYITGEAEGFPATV
T1 sequence (P40337 whole entry, looked up): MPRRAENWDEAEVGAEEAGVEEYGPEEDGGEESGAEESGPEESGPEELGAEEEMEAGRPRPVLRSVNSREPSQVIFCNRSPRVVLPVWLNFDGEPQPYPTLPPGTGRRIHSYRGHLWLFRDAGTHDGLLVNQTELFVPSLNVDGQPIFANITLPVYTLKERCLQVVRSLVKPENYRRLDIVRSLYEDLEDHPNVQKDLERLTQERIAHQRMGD
T1 sequence (Q13617 whole entry, looked up): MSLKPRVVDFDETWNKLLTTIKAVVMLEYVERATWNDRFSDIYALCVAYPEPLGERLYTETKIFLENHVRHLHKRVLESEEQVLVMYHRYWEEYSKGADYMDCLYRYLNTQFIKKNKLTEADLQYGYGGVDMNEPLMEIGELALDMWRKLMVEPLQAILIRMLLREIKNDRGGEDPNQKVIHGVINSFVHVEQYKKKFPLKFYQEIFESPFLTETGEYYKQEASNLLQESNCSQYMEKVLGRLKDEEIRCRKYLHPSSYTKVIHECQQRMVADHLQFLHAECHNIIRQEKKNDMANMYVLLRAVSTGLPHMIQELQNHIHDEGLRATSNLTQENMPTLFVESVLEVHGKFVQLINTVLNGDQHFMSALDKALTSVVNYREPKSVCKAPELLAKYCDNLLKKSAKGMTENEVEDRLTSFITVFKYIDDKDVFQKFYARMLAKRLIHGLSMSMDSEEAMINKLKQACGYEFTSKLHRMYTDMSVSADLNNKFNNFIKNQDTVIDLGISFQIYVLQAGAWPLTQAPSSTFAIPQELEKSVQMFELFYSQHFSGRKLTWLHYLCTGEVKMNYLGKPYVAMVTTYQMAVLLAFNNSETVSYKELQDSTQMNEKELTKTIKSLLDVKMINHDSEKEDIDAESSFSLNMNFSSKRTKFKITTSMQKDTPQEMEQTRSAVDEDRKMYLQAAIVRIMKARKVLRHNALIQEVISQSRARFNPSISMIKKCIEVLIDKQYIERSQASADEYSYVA

Consider `Cc1ncsc1-c1ccc([C@H](C)NC(=O)[C@@H]2C[C@@H](O)CN2C(=O)[C@@H](NC(=O)CCCCCCCN(CCOc2ccc(C(=O)c3c(-c4ccc(O)cc4)sc4cc(O)ccc34)cc2)C2CC2)C(C)(C)C)cc1`, for which the Ratio amounted to 20 in experiment [1], 0.2 in experiment [2] and 0.1 in experiment [3].
Regarding `CCN(CCCCCCC(=O)N[C@H](C(=O)N1C[C@H](O)C[C@H]1C(=O)N[C@@H](C)c1ccc(-c2scnc2C)cc1)C(C)(C)C)CCOc1ccc(C(=O)c2c(-c3ccc(O)cc3)sc3cc(O)ccc23)cc1`, the Ratio is 32 in experiment [1], 8 in experiment [2] and 6 in experiment [3].
Regarding `CCN(CCCCCCCC(=O)N[C@H](C(=O)N1C[C@H](O)C[C@H]1C(=O)N[C@@H](C)c1ccc(C(C)(C)C)cc1)C(C)(C)C)CCOc1ccc(C(=O)c2c(-c3ccc(O)cc3)sc3cc(O)ccc23)cc1`, the Ratio in experiment [1] worked out at 136; in experiment [2], 112; in experiment [3] it was 80.
Regarding `Cc1ncsc1-c1ccc([C@H](C)NC(=O)[C@@H]2C[C@@H](O)CN2C(=O)[C@@H](NC(=O)CCCCCCCN(CCOc2ccc(C(=O)c3c(-c4ccc(O)cc4)sc4cc(O)ccc34)cc2)C(C)(C)C)C(C)(C)C)cc1`, the Ratio in experiment [1] is 21; in experiment [2], 0.2; in experiment [3] it was 0.
In the same order, the values of `Cc1ncsc1-c1ccc([C@H](C)NC(=O)[C@@H]2C[C@@H](O)CN2C(=O)[C@@H](NC(=O)CCCCCCCN(CCOc2ccc(C(=O)c3c(-c4ccc(O)cc4)sc4cc(O)ccc34)cc2)C2CCCCC2)C(C)(C)C)cc1` are 68, 0.6 and 0.1.
In the same order, the values of `Cc1ncsc1-c1ccc([C@H](C)NC(=O)[C@@H]2C[C@@H](O)CN2C(=O)[C@@H](NC(=O)CCCCCCCN(CCOc2ccc(C(=O)c3c(-c4ccc(O)cc4)sc4cc(O)ccc34)cc2)C2CCC2)C(C)(C)C)cc1` are 15, 4 and 0.1.
For `CCN(CCCCc1cnn(CC(=O)N[C@H](C(=O)N2C[C@H](O)C[C@H]2C(=O)N[C@@H](C)c2ccc(-c3scnc3C)cc2)C(C)(C)C)c1)CCOc1ccc(C(=O)c2c(-c3ccc(O)cc3)sc3cc(O)ccc23)cc1`, the Ratio in experiment [1] turned out to be 99; in experiment [2], 20; in experiment [3] it was 12.
For `CCN(CCOc1ccc(C(=O)c2c(-c3ccc(O)cc3)sc3cc(O)ccc23)cc1)CCN1CCN(CCCC(=O)N[C@H](C(=O)N2C[C@H](O)C[C@H]2C(=O)N[C@@H](C)c2ccc(-c3scnc3C)cc2)C(C)(C)C)CC1`, the Ratio in experiment [1] is 208; in experiment [2], 50; in experiment [3], 24.
In the same order, the values of `CCN(CCCCCCCCCC(=O)N[C@H](C(=O)N1C[C@H](O)C[C@H]1C(=O)N[C@@H](C)c1ccc(-c2scnc2C)cc1)C(C)(C)C)CCOc1ccc(C(=O)c2c(-c3ccc(O)cc3)sc3cc(O)ccc23)cc1` are 25, 0.4 and 0.3.
On to `CCN(CCOCCOCC(=O)N[C@H](C(=O)N1C[C@H](O)C[C@H]1C(=O)N[C@@H](C)c1ccc(-c2scnc2C)cc1)C(C)(C)C)CCOc1ccc(C(=O)c2c(-c3ccc(O)cc3)sc3cc(O)ccc23)cc1`, for which the values for the Ratio in experiment [1], in experiment [2] and in experiment [3] were 94, 0.4 and 0.4, respectively.
As for `CCN(CCC#Cc1cnn(CC(=O)N[C@H](C(=O)N2C[C@H](O)C[C@H]2C(=O)N[C@@H](C)c2ccc(-c3scnc3C)cc2)C(C)(C)C)c1)CCOc1ccc(C(=O)c2c(-c3ccc(O)cc3)sc3cc(O)ccc23)cc1`, the Ratio turned out to be 139 in experiment [1], 45 in experiment [2] and 24 in experiment [3].
On to `CCN(CCOCCOCCC(=O)N[C@H](C(=O)N1C[C@H](O)C[C@H]1C(=O)N[C@@H](C)c1ccc(-c2scnc2C)cc1)C(C)(C)C)CCOc1ccc(C(=O)c2c(-c3ccc(O)cc3)sc3cc(O)ccc23)cc1`, for which the Ratio stood at 183 in experiment [1], 2.4 in experiment [2] and 1.7 in experiment [3].
In the same order, the values of `CCN(CCCCCCCC(=O)N[C@H](C(=O)N1C[C@H](O)C[C@H]1C(=O)NCc1ccc(-c2scnc2C)cc1)C(C)(C)C)CCOc1ccc(C(=O)c2c(-c3ccc(O)cc3)sc3cc(O)ccc23)cc1` are 79, 71 and 62.
In the same order, the values of `CCN(CCOc1ccc(C(=O)c2c(-c3ccc(O)cc3)sc3cc(O)ccc23)cc1)CCC1CCN(CCCC(=O)N[C@H](C(=O)N2C[C@H](O)C[C@H]2C(=O)N[C@@H](C)c2ccc(-c3scnc3C)cc2)C(C)(C)C)CC1` are 227, 91 and 98.
As for `Cc1ncsc1-c1ccc([C@H](C)NC(=O)[C@@H]2C[C@@H](O)CN2C(=O)[C@@H](NC(=O)CCCCCCCN(CCOc2ccc(C(=O)c3c(-c4ccc(O)cc4)sc4cc(O)ccc34)cc2)CC2CCC2)C(C)(C)C)cc1`, the Ratio in experiment [1] was found to be 76; in experiment [2], 1.3; in experiment [3], 0.2.
For `Cc1ncsc1-c1ccc([C@H](C)NC(=O)[C@@H]2C[C@@H](O)CN2C(=O)[C@@H](NC(=O)CCCCCCCN(C)CCOc2ccc(C(=O)c3c(-c4ccc(O)cc4)sc4cc(O)ccc34)cc2)C(C)(C)C)cc1`, the Ratio in experiment [1] came out at 27; in experiment [2], 153; in experiment [3], 46.
In the same order, the values of `CCN(CCCCC(=O)N[C@H](C(=O)N1C[C@H](O)C[C@H]1C(=O)N[C@@H](C)c1ccc(-c2scnc2C)cc1)C(C)(C)C)CCOc1ccc(C(=O)c2c(-c3ccc(O)cc3)sc3cc(O)ccc23)cc1` are 90, 129 and 92.
Regarding `CCN(CCCC#Cc1cnn(CCC(=O)N[C@H](C(=O)N2C[C@H](O)C[C@H]2C(=O)N[C@@H](C)c2ccc(-c3scnc3C)cc2)C(C)(C)C)c1)CCOc1ccc(C(=O)c2c(-c3ccc(O)cc3)sc3cc(O)ccc23)cc1`, the Ratio in experiment [1] was found to be 70; in experiment [2] it was 0.5; in experiment [3], 0.4.
Regarding `CCN(CCCC(=O)N[C@H](C(=O)N1C[C@H](O)C[C@H]1C(=O)N[C@@H](C)c1ccc(-c2scnc2C)cc1)C(C)(C)C)CCOc1ccc(C(=O)c2c(-c3ccc(O)cc3)sc3cc(O)ccc23)cc1`, the Ratio in experiment [1] came out at 63; in experiment [2] it was 139; in experiment [3], 135.
Taken in the same sequence, the figures for `CCN(CCCCCCCC(=O)N[C@H](C(=O)N1C[C@H](O)C[C@H]1C(=O)N[C@@H](C)c1ccc(-c2scnc2C)cc1)C(C)(C)C)CCOc1ccc([C@@H]2c3ccc(O)cc3CC[C@@H]2c2ccccc2)cc1` were 74, 5 and 0.3.
In the same order, the values of `CCN(CCCCCCCC(=O)N[C@H](C(=O)N1C[C@H](O)C[C@H]1C(=O)N[C@@H](C)c1ccc(C(C)C)cc1)C(C)(C)C)CCOc1ccc(C(=O)c2c(-c3ccc(O)cc3)sc3cc(O)ccc23)cc1` are 138, 109 and 78.
In the case of `CCN(CCCCCCCC(=O)N[C@H](C(=O)N1C[C@H](O)C[C@H]1C(=O)N[C@@H](C)c1ccc(C#N)cc1)C(C)(C)C)CCOc1ccc(C(=O)c2c(-c3ccc(O)cc3)sc3cc(O)ccc23)cc1`, the Ratio is 110 in experiment [1], 86 in experiment [2] and 80 in experiment [3].
In the same order, the values of `Cc1ncsc1-c1ccc([C@H](C)NC(=O)[C@@H]2C[C@@H](O)CN2C(=O)[C@@H](NC(=O)CCCCCCCN(CCOc2ccc(C(=O)c3c(-c4ccc(O)cc4)sc4cc(O)ccc34)cc2)C(C)C)C(C)(C)C)cc1` are 28, 0.5 and 0.2.
Regarding `C#Cc1ccc([C@H](C)NC(=O)[C@@H]2C[C@@H](O)CN2C(=O)[C@@H](NC(=O)CCCCCCCN(CC)CCOc2ccc(C(=O)c3c(-c4ccc(O)cc4)sc4cc(O)ccc34)cc2)C(C)(C)C)cc1`, the values for the Ratio in experiment [1], in experiment [2] and in experiment [3] were 90, 24 and 8, respectively.
Turning to `Cc1ncsc1-c1ccc([C@H](C)NC(=O)[C@@H]2C[C@@H](O)CN2C(=O)[C@@H](NC(=O)CCCCCCCN(CCOc2ccc(C(=O)c3c(-c4ccc(O)cc4)sc4cc(O)ccc34)cc2)C2CCCC2)C(C)(C)C)cc1`, the Ratio in experiment [1] stood at 75; in experiment [2], 0.3; in experiment [3] it was 0.1.
Consider `CCN(CCCCCCCCC(=O)N[C@H](C(=O)N1C[C@H](O)C[C@H]1C(=O)N[C@@H](C)c1ccc(-c2scnc2C)cc1)C(C)(C)C)CCOc1ccc(C(=O)c2c(-c3ccc(O)cc3)sc3cc(O)ccc23)cc1`, for which the Ratio is 23 in experiment [1], 7 in experiment [2] and 3 in experiment [3].
As to `CCN(CCCCCCCC(=O)N[C@H](C(=O)N1C[C@H](O)C[C@H]1C(=O)N[C@@H](C)c1ccc(Cl)cc1)C(C)(C)C)CCOc1ccc(C(=O)c2c(-c3ccc(O)cc3)sc3cc(O)ccc23)cc1`, the Ratio worked out at 99 in experiment [1], 87 in experiment [2] and 79 in experiment [3].
For the compound `CCN(CCCCCCCC(=O)N[C@H](C(=O)N1C[C@H](O)C[C@H]1C(=O)N[C@@H](C)c1ccc(C2CC2)cc1)C(C)(C)C)CCOc1ccc(C(=O)c2c(-c3ccc(O)cc3)sc3cc(O)ccc23)cc1`, the Ratio in experiment [1] amounted to 130; in experiment [2], 75; in experiment [3] it was 70.
For `CCC(=C(c1ccc(O)cc1)c1ccc(OCCN(CC)CCCCCCCC(=O)N[C@H](C(=O)N2C[C@H](O)C[C@H]2C(=O)N[C@@H](C)c2ccc(-c3scnc3C)cc2)C(C)(C)C)cc1)c1ccccc1`, the Ratio is 55 in experiment [1], 24 in experiment [2] and 0.6 in experiment [3].
